For test [1], the target named is 5-hydroxytryptamine receptor 1B (Rattus norvegicus, UniProt P28564). Put plainly: Binding affinity against 5-hydroxytryptamine 1B receptor in membranes of Rat cerebral cortex. The test is classed as tissue-based. The procedure, abridged: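 Rat cerebral cortical membranes labelled with [125I]iodocyanopindolol in the presence of 60 μM isoproterenol to block β-adrenoceptor binding. Nonspecific binding was defined with 10 μM 5-HT.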

Test [2] has as its system Rattus norvegicus. Kind of test: Effect on the wet dog shake response(WDS) in rats after 8 determinations at a dose of 1 mg/kg, sc pretreated with saline. The settings on record: route subcutaneous.
Test [3] relates to Rattus norvegicus. Put plainly: Effect on the wet dog shake response(WDS) in rats after 8 determinations at a dose of 1 mg/kg, sc pretreated with 200 mg/kg ip of pCPA.

Sequence of 5-hydroxytryptamine receptor 1B (P28564 whole entry): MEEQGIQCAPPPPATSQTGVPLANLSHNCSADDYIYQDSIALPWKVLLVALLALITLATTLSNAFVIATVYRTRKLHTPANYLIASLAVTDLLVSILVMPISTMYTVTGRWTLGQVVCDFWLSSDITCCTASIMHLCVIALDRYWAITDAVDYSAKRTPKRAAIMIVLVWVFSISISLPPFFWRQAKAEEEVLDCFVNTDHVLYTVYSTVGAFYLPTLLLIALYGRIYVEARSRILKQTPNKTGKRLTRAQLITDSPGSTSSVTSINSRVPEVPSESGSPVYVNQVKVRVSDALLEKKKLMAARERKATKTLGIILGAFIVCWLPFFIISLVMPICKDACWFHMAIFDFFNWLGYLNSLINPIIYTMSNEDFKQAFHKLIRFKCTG

For orientation: Ki means a measure of affinity in units of concentration, obtained from inhibition or displacement. Lower therefore signals higher affinity. The compound `CN1CCOC(COc2cccc3c2OCC(C#N)=C3)C1` (racemic) yielded a Ki in test [1] of 3600 nM. Still for that read-out and setting: the value for `N#CC1=Cc2cccc(OCC3CNCCO3)c2CC1` (racemic) was 445 nM; that for `N#CC1=Cc2cccc(OCC3CCCNC3)c2OC1` (racemic) was 1400 nM; that for `C1=C(CN2CCOCC2)COc2c1cccc2OCC1CNCCO1` (racemic) was 60 nM. `c1ccc2nc(N3CCNCC3)ccc2c1` [QUIPAZINE]: the “No. of WDS/60 min” value in the test on Rattus norvegicus [2] came to 36; in the test with Rattus norvegicus [3], 30. `O=C(C1=Cc2cccc(OCC3CNCCO3)c2OC1)N1CCOCC1` (stereo not drawn) showed an inhibition constant Ki in test [1] of 240 nM. In turn, `N#CC1=Cc2cccc(OCC3CNCCO3)c2OC1` (racemic) registered a Ki in test [1] of 250 nM. This Ki and that of the compound before are within 1.5-fold of each other.

(Values after ChEMBL document CHEMBL1131235, “(R)-(+)-2-[[[3-(Morpholinomethyl)-2H-chromen-8-yl]oxy]methyl] morpholine methanesulfonate: a new selective rat 5-hydroxytryptamine1B receptor antagonist” (J Med Chem, 1998).)
